Bioassay records deposited in PubChem BioAssay by several laboratories.
Only a selection was taken, and hits are over-represented in it overall.
UPR CHOP act: apoptotic UPR (CHOP) activation | CHO-CHOP luciferase reporter, luminescence; percent of tunicamycin response over DMSO baseline | activation, % at 10 µM | 330,000 tested, 0.34% active | AID 449763;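 active = at 10 µM dose, activation of 40% or more, normalized to positive control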;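 also: 100% = tunicamycin at 10 µg/mL and 0% = DMSO alone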
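System: CHO-CHOP luciferase reporter cell line | Buffer or medium: F12 medium containing 10% fetal bovine serum | Doses: One dose, 10 µM in 0.5% DMSO | Times: 6 h compound exposure at 37 °C after overnight seeding | Signal: Luciferase luminescence | Read-out: % activation vs tunicamycin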
NOD2 RIPK2 PPI: NOD2-RIPK2 protein interaction inhibition; O43353; CHO BLA complementation NOD2-RIPK2, CCF4 ratio; inhibition, % at 4.98 µM; 360,000 tested, 0.38% active; in the data active = inhibition above about 21%;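 also: 0% = vehicle only and 100% = reference blocker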
TLR9-MyD88 block: inhibitors of human TLR9-MyD88 binding. 340,000 tested, 0.21% active. CHO BLA complementation TLR9-MyD88, CCF4 FRET ratio. inhibition, % at 4.98 µM. Q9NR96+Q99836;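 active = inhibition above the mean over all tested compounds plus 3 SD, cut at about 21% in these data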;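 also: 0% = DMSO only wells and 100% = clavulanate BLA inhibitor control wells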
XBP1 UPR activ: adaptive UPR (XBP1) activation; CHO-XBP1 luciferase reporter, IRE1-XBP1 UPR activation, luminescence; percent of tunicamycin response, DMSO as zero; activation, % at 20 µM; 330,000 tested, 0.33% active; AID 463104;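 active = versus positive control, 20 µM dose yields 30% or more activation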;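 also: 100% = tunicamycin at 10 µg/mL and 0% = DMSO only wells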
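Signal: luciferase luminescence; Assay system: CHO-XBP1 luciferase reporter cells; Amount: one thousand reporter cells per well; Dosing: 20 µM single concentration, DMSO 1%; Benchmarks: high control tunicamycin 10 µg/mL final, low control DMSO vehicle only; Schedule: 6 h compound exposure at 37 °C, 5% CO2; Evaluation: percent activation relative to tunicamycin reference.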
CHOP inh: CHOP inhibition in unfolded protein response; CHO-K1 CHOP-promoter luciferase, tunicamycin-induced, 15-18 h; inhibition, % at 10 µM; 220,000 tested, 3.8% active; AID 2732;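 active = compounds that reduced the stress-induced luciferase reporter signal by more than about 70% of percent inhibition, limit read from the data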;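 also: 0% = tunicamycin plus vehicle and 100% = wells without tunicamycin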
TLR4 MyD88 comp: TLR4-MyD88 interaction inhibition in cells. HeLa CL3-4 TLR4/MyD88 BLA complementation, FRET ratio. inhibition, % at 8.4 µM. 200,000 tested, 0.18% active; in the data active = inhibition above about 25%;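 also: 0% = vehicle and 100% = reference inhibitor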
* marks the source's active call; other numbers are inactive results; . = not tested or not shown.

SMILES	UPR CHOP act	NOD2 RIPK2 PPI	TLR9-MyD88 block	XBP1 UPR activ	CHOP inh	TLR4 MyD88 comp
CC(C)NC(=O)c1cc(-c2ccco2)nn1-c1ccc(Cl)cc1	1	-10	1	-1	.	-6
Cc1cc2ncn(/N=C/c3ccc([N+](=O)[O-])s3)c2cc1C	.	10	4	.	3	0
Cc1cccc(/C=C2\CCC(=C3SCCCS3)C2=O)c1	-8	-7	-4	-12	78*	-6
COc1cccc(-c2csc(N3CCN(C(=S)Nc4ccc(Cl)cc4)CC3)n2)c1	1	-8	14	-1	71*	-1
Cc1cccc(Nc2nc3c(s2)CCCC3)c1	.	-5	3	.	2	-22
Cc1ccc(/C=N/Nc2nc(Cl)c(Cl)cc2Cl)s1	4	-1	0	7	83*	1
Cc1ccc(C(=O)Nc2ccc(S(=O)(=O)N3CCCC3)cc2)o1	-2	-12	-19	-2	.	.
O=C(NCCC(=O)N1CCN(S(=O)(=O)c2ccc(Cl)cc2)CC1)Nc1ccccc1	0	1	3	-1	.	.
COC(=O)[C@]12CCCCC=C1N(Cc1ccco1)C(=O)[C@H](CC(=O)NCCC(C)C)C2	.	-12	.	.	.	.
Nn1c(=O)c2ccccc2n2c(SCc3ccc(C(F)(F)F)cc3)nnc12	-1	1	4	0	52	-10
COc1cc(NC(=O)Cn2ncc3c2-c2ccccc2OC3)cc(OC)c1OC	0	30*	0	1	-33	0
N#CC(Sc1ccccn1)c1ccc(Cl)cc1Cl (stereo not drawn)	-1	-13	3	0	74*	7
Cc1ccccc1OCC(O)CN1CCN(CCN2C(=O)c3cccc4cccc(c34)C2=O)CC1 (stereo not drawn)	-1	10	-6	3	33	12
COC(=O)c1cc(F)c(-n2cncn2)c(F)c1	-2	-11	-5	0	-12	2
COc1ccccc1NCC(=O)N/N=C(\C)c1cccs1	3	5	2	0	-16	11
COc1ccc(S(=O)(=O)N2CCCCC2c2cc(C(=O)Nc3ccc(OC)cc3C)no2)cc1 (stereo not drawn)	.	-9	.	.	.	.
COc1ccc(S(=O)(=O)n2cnc3cc(C)c(C)cc32)cc1	-2	-12	-1	-2	59	4
CCCCC[C@@H](C)N1C[C@H](COCc2ccccc2)Oc2cc(N3CC[C@H](N(C)C)C3)ccc2S1(=O)=O	.	-2	.	.	.	.
CC(=O)N1N=C(c2ccc(Cl)cc2)OC1c1ccc(C(C)C)cc1 (stereo not drawn)	4	4	4	2	12	-11
CC(C)c1nc(N2CCN(C(=O)c3ccco3)CC2)c2c3c(sc2n1)CCCC3	4	3	1	-4	74*	-8
O=C1c2cccc3cccc(c23)C(=O)N1c1ccc2ncccc2c1	-2	6	3	0	89*	-7
Cc1ccc(Nc2nc(CSc3nnc(-c4cccs4)o3)cs2)cc1	5	-5	2	3	86*	5
CC(C)(C)C1CCc2onc(C(=O)Nc3cnn(Cc4ccc(F)cc4)c3)c2C1 (stereo not drawn)	3	3	1	4	86*	13
CCOCC(=O)NC1CCc2cc(OC)c(OC)c(OC)c2-c2ccc(SC)c(=O)cc21 (stereo not drawn)	.	4	-11	.	.	.
CC(C)(C)NC(=O)Cn1cc(C#N)c2cc(Br)ccc21	1	-1	1	-3	79*	-23
SMILES	UPR CHOP act	NOD2 RIPK2 PPI	TLR9-MyD88 block	XBP1 UPR activ	CHOP inh	TLR4 MyD88 comp
CN(C)CCCN1CC(C(=O)O)CC1=O (stereo not drawn)	-1	4	1	-1	76*	2
CCOc1ccc(-c2nc(C#N)c(NCc3ccc4c(c3)OCO4)o2)cc1	2	-16	-4	5	78*	0
O=C(CN1C(=O)S/C(=C\c2ccccc2)C1=O)NNC(=O)c1ccccc1O	0	-7	-2	-4	53	2
CC(=O)Nc1ccc(Nc2cc(C)nc3c(-c4ccc(Cl)cc4)cnn23)cc1	6	-7	-1	-1	75*	8
Cc1ccc(N2C(=O)c3ccc(C(=O)N4CCN(c5ccccc5F)CC4)cc3C2=O)cc1	0	0	11	-3	50	5
Cc1ccccc1N(CC(=O)N/N=C/c1ccc(F)cc1)C(=O)c1ccccc1	3	6	6	-1	89*	-5
O=C(Oc1c(Cl)cc(Cl)c2cccnc12)c1cccc([N+](=O)[O-])c1	0	-6	-1	7	97*	3
COc1ccc(Cl)cc1Nc1nc(NCCO)nc(N2CCCC2)n1	-1	-1	9	2	74*	10
O=C1CSC2=NCN(c3ccc4c(c3)OCO4)CN12	1	1	2	-1	94*	1
COc1cccc(-c2nc(NC(C)C)c3ccccc3n2)c1O	0	-1	1	9	51	-11
COCc1cc(/C=N\NC(=O)COc2ccc(Cl)cc2)ccc1OC	1	-4	-1	-4	8	5
O=C(O)COn1c(-c2ccc(Cl)cc2)nc2ccc(Cl)cc21	3	3	-2	4	-7	12
O=C(c1cc(-c2ccco2)nn1-c1cccc(Cl)c1)N1CCCCC1	0	4	-3	-2	71*	1
COn1c(-c2ccc(Cl)cc2)nc2ccc(Cl)cc21	4	-8	11	0	74*	-16
Cc1ccsc1/C=N/n1c(C2CCCCC2)n[nH]c1=S	0	-8	1	0	84*	6
O=C(Cc1ccc(Cl)cc1Cl)Nc1cccc(S(=O)(=O)Nc2ccccc2F)c1	0	0	3	-4	87*	3
O=C1c2cccc3c(N4CCCCC4)ccc(c23)C(=O)N1c1ccc(Cl)cn1	.	.	.	.	.	28*
O=C(/C=C/c1ccc(O)c(O)c1)OC(Cc1ccc(O)c(O)c1)C(=O)O (stereo not drawn)	0	-1	-14	5	.	.
CCOC(=O)Cc1csc(NC(=O)CSc2nnc(-c3ccc(C)cc3)o2)n1	-3	3	-1	-2	78*	0
Fc1ccc(Oc2nc(-c3ccccc3)nnc2C(F)(F)F)cc1	1	-10	-4	-4	18	3
CC(C)COc1cccc(C(=O)N(C)CC(=O)Nc2cccc3ccccc23)c1	0	3	-9	-1	.	.
Clc1ccc2[nH]c3c(c2c1)CCc1cn[nH]c1-3	4	-6	-4	3	87*	-1
Nc1cc(-c2ccc(Br)cc2)nc2cc(-c3ccccc3)nn12	2	-4	-9	-1	82*	14
COc1ccc(/C=N/Nc2snc(SC)c2C#N)cc1OC	9	-1	4	15	76*	-11
Fc1ccccc1/C=N/Nc1nc(-c2ccccn2)nc2ccccc12	168*	.	.	5	54	.
